TRPC4 potent: allosterically enhances the mouse TRPC4 cation channel | B-score at 10 µM | AID 2227 | Q9QUQ5 | HEK293 TRPC4beta/mu-opioid, DAMGO EC20, Fluo-4 Ca2+ flux; stronger effect = higher value | actives 0.42% (n = 310,000);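 active = B-score of calcium response area above 5 SD of library B-scores, with initial fluorescence ratio within 5 SD of library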
TRPC4 inh: inhibitors of mouse TRPC4 channel. HEK293 TRPC4beta/mu-opioid, DAMGO-evoked Fluo4 calcium flux; stronger effect = lower value. actives 0.39% (n = 300,000). B-score at 10 µM. Q9QUQ5;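 active = B-score over 3 SD under the library average, no early fluorescence shift, positive overall ratio signal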
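Test system – stable TRPC4beta/mu-opioid receptor HEK293 cells · Probe or stimulus – DAMGO, a submaximal dose followed by a maximal one · Dosing – one concentration per compound · Signal – Fluo4 calcium fluorescence by kinetic imaging, 5 s 1 Hz baseline · Evaluation – per-well B score of integrated baseline-normalized Fluo4 ratio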
TRPC4 act: activators of mouse TRPC4 channel; actives 0.49% (n = 310,000); AID 2237; HEK293 TRPC4beta/mu-opioid, Fluo4 calcium fluorescence; stronger effect = higher value; Q9QUQ5; B-score at 10 µM;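 active = B-score above 5 SD of library B-scores, and initial fluorescence ratio not above library mean plus 5 SD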;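 also: positive B-score marks a calcium rise read as TRPC4 activation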
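Technique: kinetic Fluo4 calcium fluorescence; Test system: TRPC4beta and mu-opioid receptor HEK293 stable cells; Measure: B-scored integrated calcium fluorescence ratio; Benchmarks: low control buffer alone, high control maximal DAMGO; Schedule: 45 min room-temperature Fluo4 loading, 110 s read.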
TRPC6 act: activators of mouse TRPC6 channel; B-score at 10 µM; HEK293-TRPC6 membrane potential dye fluorescence; stronger effect = higher value; actives 0.13% (n = 310,000); AID 2550;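 active = B-score of the integrated fluorescence ratio above library mean plus 3 SD, and starting fluorescence ratio within library mean plus 5 SD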;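 also: higher score means more depolarization so channel activation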
TRPC6 inhibitor: mouse TRPC6 channel inhibition; Q61143; HEK293-TRPC6, membrane potential dye, ACh-evoked depolarization; stronger effect = lower value; B-score at 10 µM; actives 1.1% (n = 310,000); AID 2553;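 active = B-score under library mean minus 3 SD, initial fluorescence not abnormally high, positive integrated signal ratio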;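 also: B-score derived from integrated fluorescence ratio over the kinetic read; more negative B-score means stronger inhibition of depolarization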
Kir21 block: blocks the mouse Kir2.1 inward-rectifier potassium channel | AID 1672 | actives 0.85% (n = 310,000) | P35561 | B-score at 10 µM | HEK293-Kir2.1, FluxOR thallium flux fluorescence; stronger effect = lower value;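 active = fluorescence ratio B-score at or below minus 3 SD of library scores, with starting-brightness B-score within 2 SD, cut at about -4.2 in these data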;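 also: channel flux triggered by added potassium and thallium sulfate stimulus; B-score of peak minus minimum fluorescence over baseline after thallium stimulus; more negative B-score means stronger Kir2.1 block with less thallium influx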
Target sequence (P35561 whole entry, looked up): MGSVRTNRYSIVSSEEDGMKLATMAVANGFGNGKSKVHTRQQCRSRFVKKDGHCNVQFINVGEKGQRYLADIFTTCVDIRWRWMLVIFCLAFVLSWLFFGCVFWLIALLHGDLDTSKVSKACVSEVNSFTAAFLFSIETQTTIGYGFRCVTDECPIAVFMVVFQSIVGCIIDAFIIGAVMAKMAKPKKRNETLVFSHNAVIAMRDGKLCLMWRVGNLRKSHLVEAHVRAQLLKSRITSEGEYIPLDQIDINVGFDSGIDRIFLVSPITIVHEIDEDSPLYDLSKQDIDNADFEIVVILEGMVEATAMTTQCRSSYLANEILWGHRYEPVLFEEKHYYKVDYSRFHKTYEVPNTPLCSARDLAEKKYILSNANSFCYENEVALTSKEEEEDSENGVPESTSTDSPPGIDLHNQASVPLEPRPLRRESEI
TRPC4 sel inh 2: second selectivity test of TRPC6 inhibitors: effect on mouse TRPC4. shares compounds with TRPC6 inhibitor. HEK293 TRPC4/MOR, membrane potential dye fluorescence; channel activated by saturating DAMGO dose. inhibition, % at 10 µM. actives 42% (n = 920);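 active = compounds whose fluorescence signal differed from control wells by over 3 SD, either direction, in both duplicate plates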
TRPC4 spec: mouse TRPC4 off-target activity of TRPC6 inhibitors | shares compounds with TRPC6 inhibitor | HEK293 TRPC4/mu-opioid, membrane potential fluorescence | activity change, negative = inhibition, % at 10 µM | actives 61% (n = 920) | AID 2777;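 active = rise or fall in signal beyond 3 SD of buffer-only wells in both replicate plates, either sign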;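 also: integrated kinetic ratio of fluorescence range over baseline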
HEK293 MPD ctr 2-1: second check of TRPC6 inhibitor effects in parental HEK293 cells; shares compounds with TRPC6 inhibitor; parental HEK293 membrane potential dye fluorescence; maximal acetylcholine challenge after compound addition; signal change vs control, % at 10 µM; actives 31% (n = 920);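 active = membrane potential signal moving either way by over 3 SD of the maximum-effect control, in both duplicate plates, meaning non-specific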
HEK293 MPD ctr-1: parental HEK293 nonspecific activity of TRPC6 inhibitors; shares compounds with TRPC6 inhibitor; actives 60% (n = 920); parental HEK293 membrane potential dye fluorescence; membrane potential signal change, % at 10 µM;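 active = membrane potential signal shifting up or down by more than 3 SD of buffer-only wells, on both duplicate plates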
HEK293 MPD ctr-2: checks TRPC6 modulator effects in parental HEK293 cells; membrane potential dye fluorescence; shares compounds with TRPC6 inhibitor; membrane potential signal change, % at 10 µM; actives 51% (n = 2,400);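 active = membrane potential signal moves up or down beyond 5 SD from buffer-only wells, on both duplicate plates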
HEK293 MPD ctr 2-2: parental HEK293 nonspecific activity of TRPC6 modulators, second screen. shares compounds with TRPC6 inhibitor. membrane potential dye fluorescence; after compound, maximal acetylcholine stimulation. inhibition, % at 10 µM. actives 14% (n = 2,400). AID 488926;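 active = membrane potential signal drops by more than 5 SD from the mean control signal, in both duplicate plates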
TRPC4/MOR mod: mouse TRPC4 off-target activity of TRPC6 modulators; actives 69% (n = 2,400); percent change from control (negative = decrease, positive = increase), % at 10 µM; shares compounds with TRPC6 inhibitor; HEK293 TRPC4/mu-opioid, membrane potential fluorescence; AID 488927;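 active = membrane potential signal moved up or down beyond 5 SD of buffer control wells, in both duplicate plates, actives on both sides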
TRPC4 ctr inh 2: second check of whether TRPC6 modulators also affect mouse TRPC4 | shares compounds with TRPC6 inhibitor | HEK293 TRPC4/mu-opioid, membrane potential dye fluorescence; stimulated with maximal-effect DAMGO | inhibition, % at 10 µM | actives 55% (n = 2,400) | AID 488928;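 active = drop in membrane potential signal beyond 5 SD of the control wells in both duplicate plates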;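 also: TRPC4 counter screen for TRPC6 hits run under conditions tuned for TRPC6 not TRPC4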
TRPC6 block conf: mouse TRPC6 inhibitor confirmation; shares compounds with TRPC6 inhibitor; HEK293-TRPC6, membrane potential dye, ACh-evoked depolarization; inhibition, % at 10 µM; actives 43% (n = 3,300);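 active = fluorescence ratio falls more than 5 SD below the full-stimulation control mean, in both duplicate runs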;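 also: integrated fluorescence ratio of peak minus minimum over baseline after agonist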
TRPC6 act conf: mouse TRPC6 activator confirmation; HEK293-TRPC6 membrane potential dye fluorescence, FDSS; shares compounds with TRPC6 inhibitor; AID 488961; actives 11% (n = 2,800); activation, % at 10 µM;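 active = ratio signal rise beyond 5 SD above unstimulated control wells' mean, seen in both duplicate runs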
Hits are given with their value; - = inactive; . = no result shown. Hits are enriched below; roughly 2.9% of the tested compounds scored in any of these assays.

SMILES | TRPC4 potent | TRPC4 inh | TRPC4 act | TRPC6 act | TRPC6 inhibitor | Kir21 block | HEK293 MPD ctr-2 | HEK293 MPD ctr 2-2 | TRPC4/MOR mod | TRPC4 ctr inh 2 | TRPC6 block conf | TRPC6 act conf | others
COc1ccc(-c2cc(=Nc3ccccc3)c3cc(C)ccc3o2)cc1 | - | - | - | - | -7.7 | - | . | . | . | . | - | - | TRPC4 sel inh 2=-;TRPC4 spec=-18%;HEK293 MPD ctr 2-1=-;HEK293 MPD ctr-1=-198%
O=[N+]([O-])c1ccccc1-c1cc(-c2ccccc2)cc(-c2ccccc2)[n+]1Cc1ccccc1Cl | - | - | - | - | -5.7 | -9.1 | - | - | -8.5% | - | - | -
CCc1ccc(NC(=O)CCNC(=O)N2C[C@H]3C[C@@H](C2)c2cccc(=O)n2C3)cc1 | - | - | - | - | - | - | . | . | . | . | . | .
COc1ccc(CN2C(=O)NC(=O)/C(=C/c3ccc([N+](=O)[O-])s3)C2=O)cc1 | - | - | - | - | - | - | . | . | . | . | . | .
CCN(CC)C(=O)c1ccc(NC(=O)CN2CCc3cc(OC)c(OC)cc3C2)cc1 | - | - | - | - | - | - | . | . | . | . | . | .
CCCn1ncc(CN2CCCC(C(=O)c3cccc(OC)c3)C2)c1C (stereo not given) | - | - | - | - | -5.9 | - | 124% | - | 28% | - | 50% | .
